Assay outcomes: PubChem, several laboratories
Sampled rows, rich in hits. Any-hit rate of the full collection: about 1.4%.
PG9 Ab binder – PG9 antibody binding by small molecule; TR-FRET gp120-PG9 antibody binding; inhibition, % at 6.7 µM; actives 0.43% (n = 360,000); in the data active = inhibition above about 8.5%
NR2E3 ag-1 – agonists of human nuclear receptor NR2E3; Q9Y5X4; GST-NR2E3/biotin-RetCOR TR-FRET, 1536-well; inhibition of corepressor binding, % at 4.78 µM; actives 0.12% (n = 320,000); AID 2300;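 active = percent inhibition above the cutoff of mean plus 3 SD of all tested compounds, set per screening campaign, cut at about 20% in these data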;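 note: 0% = DMSO wells and 100% = biotin wells as full block of FRET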
Target sequence (Q9Y5X4 whole entry, looked up): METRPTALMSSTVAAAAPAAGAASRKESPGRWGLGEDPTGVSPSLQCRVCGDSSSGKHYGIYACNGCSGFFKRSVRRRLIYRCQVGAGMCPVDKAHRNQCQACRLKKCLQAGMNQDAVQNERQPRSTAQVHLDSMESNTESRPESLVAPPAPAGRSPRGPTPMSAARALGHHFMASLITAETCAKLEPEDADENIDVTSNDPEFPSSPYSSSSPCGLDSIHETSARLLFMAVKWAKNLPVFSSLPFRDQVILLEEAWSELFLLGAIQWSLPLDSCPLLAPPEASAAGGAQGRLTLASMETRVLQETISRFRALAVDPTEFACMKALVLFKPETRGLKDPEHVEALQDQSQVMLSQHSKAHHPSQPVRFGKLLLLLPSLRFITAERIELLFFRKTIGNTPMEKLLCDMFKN
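system = GST-tagged NR2E3 plus biotinylated RetCOR corepressor | input = 1.35 nM GST-NR2E3 | also added = 7 nM biotin-RetCOR | schedule = 5 h incubation at 4 °C | measured by = TR-FRET with europium anti-GST and streptavidin-D2, 340 nm excitation | read-out = percent loss of FRET ratio relative to control wells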
Rev-erbA mod – Rev-erb alpha (human) modulation | actives 0.79% (n = 370,000) | AID 1259318 | Rev-erbα–FITC-DNA binding, fluorescence polarization, 90 min | activity, % at 10 µM | P20393;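 active = activity above about 14%, limit read from the data; passing the limit was not always enough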;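 note: 0% = DMSO wells with 35 nM protein and 100% = DMSO wells with 750 nM protein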
NR2E3 ag-2 – agonists of human NR2E3 nuclear receptor; Q9Y5X4; CHO-S Gal4-NCOR/VP16-NR2E3 two-hybrid, luciferase; inhibition of corepressor binding, % at 3.98 µM; actives 0.35% (n = 360,000);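 active = inhibition above the mean of all tested compounds plus 3 SD, cut at about 70% in these data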;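 note: 0% = DMSO with NR2E3 transfected cells and 100% = cells lacking NR2E3 construct; higher means lower luciferase signal from less NR2E3 corepressor binding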
NR1D1 mod conf – confirmation of modulators of human Rev-erb alpha DNA binding; AID 1259319; shares compounds with Rev-erbA mod; actives 61% (n = 3,000); Rev-erb alpha FITC-DNA binding, fluorescence polarization, 90 min; activation, % at 25 µM;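 active = activation at or above a set limit, or at least 3 SD above the negative control mean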;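 note: 0% = 35 nM protein with DMSO and 100% = 750 nM protein high control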
RORg counter – counter-screen for Rev-erb alpha modulators: RORgamma DNA binding; shares compounds with Rev-erbA mod; actives 8% (n = 910); IC50, µM; purified RORgamma protein-FITC-DNA binding, fluorescence polarization;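 active = Compounds whose fitted half-maximal concentration for disrupting protein-DNA binding is below 10 micromolar; the record names Rev-erb in its text, so the target is in doubt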
Numbers without * were called inactive; i = inactive; x = not tested or not shown.

SMILES	PG9 Ab binder	NR2E3 ag-1	Rev-erbA mod	NR2E3 ag-2	NR1D1 mod conf	others
COc1cc(/C=C(\C#N)c2nc3ccccc3[nH]2)cc(OC)c1O	-22	-2	31*	-55	46*	RORg counter=>40
O=[N+]([O-])c1ccccc1N=Nc1ccc(O)cc1O	-4	x	32*	23	17*
CCN1/C(=C/C(C)=O)Sc2ccc(OC)cc21	-2	0	1	-44	x
CC(C(=O)N1CCc2ccccc21)N1CCN(S(=O)(=O)c2ccc(C(F)(F)F)cc2)CC1 (stereo unspecified)	0	0	17*	-8	-3
Clc1ccccc1NN(Cc1ccncc1)c1ccccc1Cl	0	x	18*	-6	10
O=C(/C=C\Nc1ccc2c(c1)OCO2)c1ccccn1	-2	1	28*	-26	4
O=C(CCc1nc2sc3c(c2c(=O)[nH]1)CCCC3)NCCc1ccc(Cl)cc1	5	x	21*	9	7
COc1ccc(S[C@]2(C(=O)N3CCN(C(C)=O)CC3)CC(=O)N(C(=O)C3CC3)[C@@H]2c2ccc(OC)cc2)cc1	x	x	0	x	x
CC(C)c1ccc(NC(=O)O[C@@H]2CC[C@@]34CCCN3C(=O)CCC[C@H]4C2)cc1	x	x	-4	x	x
COc1ccc2nc(SCC(=O)Nc3cc(C)on3)c(C#N)cc2c1	-5	0	61*	-21	27*
Cc1ccc(Cn2cc(COC(=O)N3CCOCC3)nn2)cc1	x	x	-1	x	x
CCCCN(C(=O)c1ccco1)c1nnc(-c2cc(OC)c(OC)c(OC)c2)s1	-2	-3	99*	-18	15
CC(=O)[C@@H]1[C@@H]2C(=O)N(Cc3ccccc3)C(=O)[C@@H]2C2c3ccccc3C=CN21 (stereo partly specified)	0	-1	26*	-3	28*
CC(=O)CSc1ncnc2sc3c(c12)CCC3	-2	1	-6	-4	x
CCCNC(=O)CS(=O)(=O)Cc1nc(-c2cccc(OC)c2)oc1C	-1	4	-6	10	x
Cc1ccc(CNC(=O)O[C@H]2CC[C@@]34CCCN3C(=O)CCC[C@H]4[C@H]2C)o1	x	x	-2	x	x
O=c1cc(CN(Cc2ccccc2)Cc2ccccc2)c2ccccc2o1	-1	x	22*	-14	9
Cc1cc2c(cc(C(=O)OC(C)C(=O)NCc3ccccc3)n2C)o1 (stereo unspecified)	-1	x	26*	-13	18*
CC(C)C[C@@H]1COc2cccc(N3CCCC3)c2S(=O)(=O)N1C	x	x	0	x	x
Cc1nc2c(C)cccn2c(=O)c1NC(=O)c1cccc2ccccc12	-1	-1	29*	-25	5
NC(=O)c1cc(Cc2ccccc2)sc1NC(=O)c1ccco1	2	2	5	-155	x
OCC[n+]1ccc(/C=C/c2c[nH]c3ccccc23)cc1	-16	-5	161*	-26	144*	RORg counter=i
O=C(CCCCC(=O)NCCCc1ccccc1)NCCCc1ccccc1	-3	4	4	-14	x
CCOC(=O)/C(=C\C=C1/Sc2cc(OCC)c(OCC)cc2N1CC)C(C)=O	-13	-5	112*	11	42*	RORg counter=>40
COc1ccc(CNC(=O)CN(C)Cc2ccc(C(C)(C)C)cc2)cc1	-1	0	25*	-16	-3
SMILES	PG9 Ab binder	NR2E3 ag-1	Rev-erbA mod	NR2E3 ag-2	NR1D1 mod conf	others
C[C@@H]1O[C@@H](OC[C@H]2OC(Oc3c(-c4ccc(O)c(O)c4)oc4cc(O)cc(O)c4c3=O)[C@H](O)[C@@H](O)[C@@H]2O)[C@H](O)[C@H](O)[C@H]1O (stereo partly specified)	x	x	-1	x	x
COc1ccc(-c2cc(-c3ccc(C)cc3)nc(SCc3nnc(-c4ccccc4)o3)c2C#N)cc1OC	-2	-1	80*	-4	37*	RORg counter=>40
O=C(NCCCc1ccccc1)[C@H](CO)NC1(C(=O)NCCc2c[nH]c3ccccc23)CCCCC1	x	x	-8	x	x
COC(=O)[C@]12C[C@H](CC(=O)NCc3cccs3)C(=O)N(CCC3=CCCCC3)C1=C[C@H](C(C)(C)C)O[C@@H]2C	-1	x	1	x	x
CCc1cc2ccc(C)cc2nc1SCC(=O)Nc1cc(C)on1	5	-6	17*	-14	9
Cc1cc(SCC(=O)c2cccs2)nc2c(C)cccc12	2	2	3	-16	x
N#Cc1ccccc1N1CCN(C(=O)C2CCN(c3ncnc4c3sc3cccc(F)c34)CC2)CC1	x	x	49*	x	34*	RORg counter=>40
O=C(Nc1ccccc1N1CCOCC1)C1(c2ccc(Cl)cc2)CCC1	-1	2	20*	13	9
COc1ccc(CCNc2nc3ccccc3n3nnnc23)cc1OC	0	0	30*	-88	22*
Cc1ccc2nc(SCC(=O)N3N=C(c4cccs4)CC3c3ccc(F)cc3)nc(=O)n2c1 (stereo unspecified)	3	x	-4	9	x
CCc1ccc(S(=O)(=O)/N=C2\C=CC(=O)c3ccccc32)cc1	x	3	x	x	x
